Data on 19 molecules can be found in ChEMBL document CHEMBL1141609, “Combinatorial synthesis of anilinoanthraquinone derivatives and evaluation as non-nucleotide-derived P2Y2 receptor antagonists” (Bioorg Med Chem Lett, 2008).

Each structure is given as a SMILES string.

Experiment [1] concerns the target P2Y purinoceptor 2 (Mus musculus, UniProt P35383). Description: Antagonist activity at mouse P2Y2 receptor in mouse NG108-15 cells assessed as inhibition of UTP-induced calcium mobilization. It counts as functional, cell-based. An outline of the steps:
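Mouse P2Y2 receptor natively expressed in NG108-15 neuroblastoma x glioma hybrid cells. Calcium mobilization evoked by 3 uM UTP (ca. 50-80% of maximal effect) was read with the fluorescent Ca2+ dye Fura-2 on a fluorescence plate reader. IC50 was taken from inhibition of the UTP response.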
Background: Calcium assays in cells follow changes in intracellular calcium, usually with a dye or a luminescent sensor.

The target in experiment [2] is P2Y purinoceptor 2 (Homo sapiens, UniProt P41231). Description: Antagonist activity at human recombinant P2Y2 receptor in 1321N1 cells assessed as inhibition of UTP-induced calcium mobilization. It counts as functional, cell-based. An outline of the steps:
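Human P2Y2 receptor recombinantly expressed in 1321N1 astrocytoma cells. Calcium mobilization evoked by 1 uM UTP (ca. 50-80% of maximal effect) was read with the fluorescent Ca2+ dye Fura-2 on a fluorescence plate reader. IC50 was taken from inhibition of the UTP response.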

In experiment [3] the target is T1, Ectonucleoside triphosphate diphosphohydrolase 1 (Rattus norvegicus, UniProt P97687).
T1 sequence (P97687 whole entry): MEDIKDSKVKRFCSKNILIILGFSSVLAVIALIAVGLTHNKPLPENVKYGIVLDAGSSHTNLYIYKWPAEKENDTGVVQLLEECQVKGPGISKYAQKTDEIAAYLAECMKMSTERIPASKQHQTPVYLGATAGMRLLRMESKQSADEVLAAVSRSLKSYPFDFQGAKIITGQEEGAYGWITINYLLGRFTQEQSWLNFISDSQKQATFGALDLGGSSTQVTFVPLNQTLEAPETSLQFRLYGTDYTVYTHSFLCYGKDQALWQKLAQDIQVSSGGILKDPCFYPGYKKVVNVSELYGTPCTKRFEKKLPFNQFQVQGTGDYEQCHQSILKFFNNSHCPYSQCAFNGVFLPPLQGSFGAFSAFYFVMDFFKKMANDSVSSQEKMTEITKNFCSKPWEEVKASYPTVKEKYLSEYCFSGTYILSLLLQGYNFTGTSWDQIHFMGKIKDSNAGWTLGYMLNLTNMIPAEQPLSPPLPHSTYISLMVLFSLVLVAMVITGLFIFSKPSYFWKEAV
Put plainly: Inhibition of rat NTPDase 1.

Another experiment deals with T2, 5'-nucleotidase (Rattus norvegicus, UniProt P21588).
T2 sequence (P21588 whole entry): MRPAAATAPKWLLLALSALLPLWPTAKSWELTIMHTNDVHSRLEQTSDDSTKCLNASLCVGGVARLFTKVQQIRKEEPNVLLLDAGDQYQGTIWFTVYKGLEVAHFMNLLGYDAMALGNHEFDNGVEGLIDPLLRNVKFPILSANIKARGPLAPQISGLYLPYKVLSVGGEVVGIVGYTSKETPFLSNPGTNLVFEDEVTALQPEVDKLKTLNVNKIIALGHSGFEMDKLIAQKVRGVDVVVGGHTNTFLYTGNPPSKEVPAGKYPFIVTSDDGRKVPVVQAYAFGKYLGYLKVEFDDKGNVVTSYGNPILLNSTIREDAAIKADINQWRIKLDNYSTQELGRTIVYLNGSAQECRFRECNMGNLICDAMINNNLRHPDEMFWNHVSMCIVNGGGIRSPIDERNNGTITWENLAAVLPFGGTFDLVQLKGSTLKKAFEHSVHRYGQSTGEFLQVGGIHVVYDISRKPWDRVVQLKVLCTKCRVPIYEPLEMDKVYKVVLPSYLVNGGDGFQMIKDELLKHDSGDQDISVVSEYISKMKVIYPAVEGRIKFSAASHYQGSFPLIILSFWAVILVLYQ
Put plainly: Inhibition of rat ecto-5'-nucleotidase.

A further experiment deals with P2Y purinoceptor 6 (Rattus norvegicus, UniProt Q63371). Put plainly: Antagonist activity at rat P2Y6 receptor. It counts as functional.
A further experiment deals with P2Y purinoceptor 4 (Homo sapiens, UniProt P51582). Description: Antagonist activity at human P2Y4 receptor. It counts as functional.
Sequence of P2Y purinoceptor 4 (P51582 whole entry): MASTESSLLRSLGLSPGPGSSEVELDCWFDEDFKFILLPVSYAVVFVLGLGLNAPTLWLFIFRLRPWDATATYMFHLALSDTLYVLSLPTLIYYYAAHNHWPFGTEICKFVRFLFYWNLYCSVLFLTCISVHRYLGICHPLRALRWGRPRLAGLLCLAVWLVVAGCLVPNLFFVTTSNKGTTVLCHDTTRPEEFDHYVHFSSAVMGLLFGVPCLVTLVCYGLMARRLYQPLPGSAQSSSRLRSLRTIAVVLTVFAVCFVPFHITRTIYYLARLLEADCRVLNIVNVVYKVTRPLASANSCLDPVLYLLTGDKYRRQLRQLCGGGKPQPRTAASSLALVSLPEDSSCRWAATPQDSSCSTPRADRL

Sequence of P2Y purinoceptor 2 (Homo sapiens, UniProt P41231) (P41231 whole entry): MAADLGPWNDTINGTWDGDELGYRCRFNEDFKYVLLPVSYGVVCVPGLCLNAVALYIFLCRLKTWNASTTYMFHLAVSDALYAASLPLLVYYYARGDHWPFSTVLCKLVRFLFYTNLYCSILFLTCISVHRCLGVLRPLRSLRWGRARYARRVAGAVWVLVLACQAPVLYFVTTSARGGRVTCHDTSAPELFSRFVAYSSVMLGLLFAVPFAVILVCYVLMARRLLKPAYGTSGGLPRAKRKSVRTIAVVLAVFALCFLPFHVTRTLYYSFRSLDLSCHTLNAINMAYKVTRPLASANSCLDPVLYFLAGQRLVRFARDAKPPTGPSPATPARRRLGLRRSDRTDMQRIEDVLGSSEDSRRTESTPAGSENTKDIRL
Sequence of P2Y purinoceptor 2 (Mus musculus, UniProt P35383) (P35383 whole entry): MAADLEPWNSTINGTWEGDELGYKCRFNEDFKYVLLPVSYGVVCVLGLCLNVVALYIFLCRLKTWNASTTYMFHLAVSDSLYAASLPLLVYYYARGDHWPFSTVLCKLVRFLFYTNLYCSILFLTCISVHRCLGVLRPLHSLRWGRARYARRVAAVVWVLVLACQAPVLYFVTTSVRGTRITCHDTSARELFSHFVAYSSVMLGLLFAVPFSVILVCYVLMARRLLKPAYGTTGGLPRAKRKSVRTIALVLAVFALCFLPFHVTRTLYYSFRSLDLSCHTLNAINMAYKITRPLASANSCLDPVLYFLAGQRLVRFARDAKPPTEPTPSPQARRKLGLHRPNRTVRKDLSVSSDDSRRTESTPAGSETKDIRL
Sequence of P2Y purinoceptor 6 (Q63371 whole entry): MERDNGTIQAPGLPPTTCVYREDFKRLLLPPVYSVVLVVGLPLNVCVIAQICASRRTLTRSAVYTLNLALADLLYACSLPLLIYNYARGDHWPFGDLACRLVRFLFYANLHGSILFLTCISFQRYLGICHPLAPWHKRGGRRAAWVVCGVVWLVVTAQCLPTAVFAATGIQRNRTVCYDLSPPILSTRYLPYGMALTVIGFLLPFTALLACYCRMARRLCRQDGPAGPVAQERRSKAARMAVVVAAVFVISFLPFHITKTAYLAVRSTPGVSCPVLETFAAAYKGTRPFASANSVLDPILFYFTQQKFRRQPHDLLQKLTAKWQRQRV

Take `Cc1ccc(C)c(Nc2cc(S(=O)(=O)O)c(N)c3c2C(=O)c2ccccc2C3=O)c1`: the IC50 was found to be 17 µM on P2Y purinoceptor 2 [1] and 30.3 µM on P2Y purinoceptor 2 [2]. The corresponding values for `CC(=O)Nc1ccc(Nc2cc(S(=O)(=O)O)c(N)c3c2C(=O)c2ccccc2C3=O)cc1` are 12 µM and 5.81 µM. In the same order, the values of `Nc1c(S(=O)(=O)O)cc(Nc2cccc(Cl)c2)c2c1C(=O)c1ccccc1C2=O` are more than 100 µM and more than 30 µM. For the molecule `Nc1c(S(=O)(=O)O)cc(Nc2ccc(Nc3ccccc3)cc2)c2c1C(=O)c1ccccc1C2=O`, at P2Y purinoceptor 2 [2], the IC50 is 3.93 µM. On to `Cc1ccc(Nc2cc(S(=O)(=O)O)c(N)c3c2C(=O)c2ccccc2C3=O)cc1`, for which the figures for the concentration for half-maximal inhibition (IC50) at P2Y purinoceptor 2 [1] and at P2Y purinoceptor 2 [2] were 27 µM and 24.9 µM, respectively. Turning to `Nc1c(S(=O)(=O)O)cc(Br)c2c1C(=O)c1ccccc1C2=O` [BROMAMINIC ACID], the IC50 at P2Y purinoceptor 2 [1] is more than 100 µM. `COc1ccccc1Nc1cc(S(=O)(=O)O)c(N)c2c1C(=O)c1ccccc1C2=O`: the IC50 is 9 µM on P2Y purinoceptor 2 [1], more than 100 µM at P2Y purinoceptor 6, 9.82 µM on P2Y purinoceptor 2 [2] and 50 µM on P2Y purinoceptor 4. For the same molecule, the inhibition constant Ki (in experiment [3]; on 5'-nucleotidase) was more than 100 µM throughout. Regarding `Nc1c(S(=O)(=O)O)cc(Nc2ccc(Cl)cc2)c2c1C(=O)c1ccccc1C2=O`, on P2Y purinoceptor 2 [2], the IC50 amounted to 5.31 µM. As to `CCOc1ccccc1Nc1cc(S(=O)(=O)O)c(N)c2c1C(=O)c1ccccc1C2=O`, the concentration for half-maximal inhibition (IC50) came to 17 µM on P2Y purinoceptor 2 [1] and 15 µM at P2Y purinoceptor 2 [2]. The corresponding values for `Cc1ccccc1Nc1cc(S(=O)(=O)O)c(N)c2c1C(=O)c1ccccc1C2=O` are 10 µM and 16.2 µM. The corresponding values for `Cc1ccc(Nc2cc(S(=O)(=O)O)c(N)c3c2C(=O)c2ccccc2C3=O)c(C)c1` are 9 µM and 5.43 µM. The corresponding values for `COc1ccc(Nc2cc(S(=O)(=O)O)c(N)c3c2C(=O)c2ccccc2C3=O)cc1` are 17 µM and 11.5 µM. `Nc1c(S(=O)(=O)O)cc(Nc2cccc([N+](=O)[O-])c2)c2c1C(=O)c1ccccc1C2=O`: the IC50 at P2Y purinoceptor 2 [1] was more than 100 µM. On to `CC(=O)c1ccc(Nc2cc(S(=O)(=O)O)c(N)c3c2C(=O)c2ccccc2C3=O)cc1`, for which, at P2Y purinoceptor 2 [1], the IC50 was more than 100 µM. `Cc1cccc(Nc2cc(S(=O)(=O)O)c(N)c3c2C(=O)c2ccccc2C3=O)c1C`: the half-inhibitory concentration (IC50) on P2Y purinoceptor 2 [1] came to 14 µM; at P2Y purinoceptor 2 [2] it was 7.95 µM. In the same order, the values of `Nc1c(S(=O)(=O)O)cc(Nc2ccc(Nc3nc(Cl)nc(Nc4cccc(S(=O)(=O)O)c4)n3)c(S(=O)(=O)O)c2)c2c1C(=O)c1ccccc1C2=O` [RB 2] are 5 µM and 1.85 µM. With `Cc1cccc(Nc2cc(S(=O)(=O)O)c(N)c3c2C(=O)c2ccccc2C3=O)c1`, the IC50 was determined as 22 µM on P2Y purinoceptor 2 [1] and 3.04 µM on P2Y purinoceptor 2 [2]. In the same order, the values of `CCc1ccccc1Nc1cc(S(=O)(=O)O)c(N)c2c1C(=O)c1ccccc1C2=O` are 24 µM and 9.26 µM. In the same order, the values of `CCOc1ccc(Nc2cc(S(=O)(=O)O)c(N)c3c2C(=O)c2ccccc2C3=O)cc1` are 9 µM and 11.5 µM.

The IC50 is the concentration that gives 50% inhibition. The Ki is the dissociation constant of the complex between target and ligand, obtained from inhibition or displacement.
